Assay results of several laboratories.
Each line is one published result; the experiments were not run side by side.
Target: Serine/threonine-protein kinase SIK3 (SIK3, Homo sapiens, UniProt Q9Y2K2)

Compound | effect on | action | method | tested at | endpoint | value
CC(C)(C)c1nc(-c2cccc(NS(=O)(=O)c3c(F)cccc3F)c2F)c(-c2ccnc(N)n2)s1 | enzyme activity | inhibitor | radiometric | 1 µM | remaining activity | 60%
O=C(Nc1cnn(-c2csc(C(=O)NC3COC3)c2)c1)Nc1c(F)cccc1Cl | enzyme activity | inhibitor |  | 5 µM | remaining activity | 94.5%
Cc1ccc(C(=O)Nc2ccc(CN3CCN(C)CC3)c(C(F)(F)F)c2)cc1C#Cc1cnc2cccnn12 | enzyme activity | inhibitor |  | 23.5 nM | remaining activity | 87%
Cc1sc(C(=O)NC2COC2)cc1-n1cc(NC(=O)Nc2c(F)cccc2Cl)cn1 | enzyme activity | inhibitor |  | 10 µM | remaining activity | 86.9%
CC(C)(C)c1nc2c(s1)c1nc(N)ncc1c1ccc(NS(=O)(=O)c3c(F)cccc3F)c(F)c12 | enzyme activity | inhibitor | radiometric | 1 µM | remaining activity | 98%
CN(C(=O)c1ccccc1)c1cc(N(C)c2ccc3c(c2)CCc2ccc(C(=O)NCCN4CCOCC4)cc2C3=O)ccc1F | cell-free assay |  | competition with immobilised ligand | 1 µM | remaining binding | 74%
COc1cc(Nc2cnc(C#N)c(O[C@H](C)CN(C)C)n2)ncc1-c1cnn(C)c1 | enzyme activity | inhibitor | radiometric | 1 µM | remaining activity | 89%
O=S(=O)(NC1CCC(c2cc(F)ccc2F)(S(=O)(=O)c2ccc(Cl)cc2)CC1)C(F)(F)F (stereo not drawn) | cell-free assay |  | competition with immobilised ligand | 1 µM | remaining binding | 100%
COc1cc(/C=C/C(=O)CC(=O)/C=C/c2ccc(O)c(OC)c2)ccc1O | enzyme activity | inhibitor |  | 1 µM | activity vs control | 91%
COc1cc(Cl)c(C(=O)N[C@@H](CN[C@H]2CC[C@@H](N)CC2)Cc2ccc(C#N)cc2)cc1-c1ccc(CN[C@H](C)c2ccc(C)cc2)o1 | enzyme activity | inhibitor |  | 1 µM | remaining activity | 102%
Nc1ncnc2occ(-c3ccc(NC(=O)Nc4cc(C(F)(F)F)ccc4F)cc3)c12 | cell-free assay | inhibitor |  | 20 µM | remaining signal | 76%
FC(F)(F)Oc1cccc(-c2cnc3ccc(-c4ccncc4)nn23)c1 | enzyme activity | inhibitor | radiometric | 5 µM | activity vs control | 102%
